According to ChEMBL document CHEMBL3286189, “Discovery and SAR studies of a novel class of cytotoxic 1,4-disubstituted piperidines via Ugi reaction” (Eur J Med Chem, 2014):

What was measured:
Format in all cases: functional
NCI-H23 = assay: Anticancer activity against human NCI-H23 cells
How it was run: (§1)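 Values come from the NCI 60-cell-line human tumour panel, run on a single analog. Cytostatic and cytotoxic responses were read for each cell line across graded molar concentrations of that compound.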

MDA-MB-231 = assay: Anticancer activity against human MDA-MB-231/ATCC cells; how it was run: as §1
[1] = Anticancer activity against human Hs 578T cells; how it was run: as §1
SR = assay: Anticancer activity against human SR cells; how it was run: as §1
CAKI-1 = assay: Anticancer activity against human Caki1 cells
[2] = Anticancer activity against human LOXIMVI cells; details: LOX IMVI; how it was run: as §1
MCF7 = assay: Anticancer activity against human MCF7 cells; how it was run: as §1
CCRF-CEM = assay: Anticancer activity against human CCRF-CEM cells; how it was run: as §1
COLO 205 = assay: Anticancer activity against human COLO205 cells; how it was run: as §1
SF-268 = assay: Anticancer activity against human SF268 cells; how it was run: as §1
[3] = Anticancer activity against human OVCAR4 cells; how it was run: as §1
T47D = assay: Anticancer activity against human T47D cells; how it was run: as §1
RPMI-8226 = assay: Anticancer activity against human RPMI8226 cells; how it was run: as §1
[4] = Anticancer activity against human UACC62 cells
How it was run: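 Assayed in the NCI Cancer-60 human tumour cell line panel, with activity read across several log-step concentrations.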

K562 = assay: Anticancer activity against human K562 cells; how it was run: as §1
DU-145 = assay: Anticancer activity against human DU145 cells; how it was run: as §1
SNB-75 = assay: Anticancer activity against human SNB75 cells; how it was run: as §1
NCI-H322M = assay: Anticancer activity against human NCI-H322M cells; how it was run: as §1
MDA-MB-468 = assay: Anticancer activity against human MDA-MB-468 cells; how it was run: as §1
[5] = read-out: pLC50 (the source's name) (converted)

## CC(C)(C)OC(=O)N[C@@H](Cc1ccccc1)C(=O)N(Cc1ccccc1)C1(C(=O)NCc2ccccc2)CCN(Cc2ccccc2)CC1
NCI-H23
  GI50: 5.62 µM
NCI-H23; [5]
  CC50: > 100 µM
NCI-H23; read-out: pTGI
  TGI: > 100 µM
MDA-MB-231
  GI50: 3.02 µM
MDA-MB-231; [5]
  CC50: > 100 µM
MDA-MB-231; read-out: pTGI (converted)
  TGI: 79.4 µM
[1]
  GI50: 4.27 µM
[1]; [5]
  CC50: > 100 µM
[1]; read-out: pTGI
  TGI: > 100 µM
SR
  GI50: 2.34 µM
SR; [5]
  CC50: > 100 µM
SR; read-out: pTGI (converted)
  TGI: 7.59 µM
CAKI-1
  GI50: 2.34 µM
CAKI-1; [5]
  CC50: > 100 µM
CAKI-1; read-out: pTGI
  TGI: > 100 µM
[2]
  GI50: 3.63 µM
[2]; [5]
  CC50: > 100 µM
[2]; read-out: pTGI (converted)
  TGI: 21.4 µM
MCF7
  GI50: 2.82 µM
MCF7; [5]
  CC50: > 100 µM
MCF7; read-out: pTGI (converted)
  TGI: 19.1 µM
CCRF-CEM
  GI50: 3.31 µM
CCRF-CEM; [5]
  CC50: > 100 µM
CCRF-CEM; read-out: pTGI
  TGI: > 100 µM
COLO 205
  GI50: 1.66 µM
COLO 205; [5]
  CC50: 6.61 µM
COLO 205; read-out: pTGI (converted)
  TGI: 3.31 µM
SF-268
  GI50: 4.9 µM
SF-268; [5]
  CC50: > 100 µM
SF-268; read-out: pTGI
  TGI: > 100 µM
[3]; OVCAR-4
  GI50: 3.24 µM
[3]; OVCAR-4, read-out: pLC50 (the source's name) (converted)
  CC50: > 100 µM
[3]; OVCAR-4, read-out: pTGI
  TGI: > 100 µM
T47D
  GI50: 2.88 µM
T47D; [5]
  CC50: > 100 µM
T47D; read-out: pTGI
  TGI: > 100 µM
RPMI-8226
  GI50: 2.19 µM
RPMI-8226; [5]
  CC50: > 100 µM
RPMI-8226; read-out: pTGI (converted)
  TGI: 6.92 µM
[4]; UACC-62
  GI50: 2.51 µM
[4]; UACC-62, read-out: pLC50 (the source's name) (converted)
  CC50: > 100 µM
[4]; UACC-62, read-out: pTGI (converted)
  TGI: 7.94 µM
K562
  GI50: 3.39 µM
K562; [5]
  CC50: > 100 µM
K562; read-out: pTGI
  TGI: > 100 µM
DU-145
  GI50: 5.37 µM
DU-145; [5]
  CC50: > 100 µM
DU-145; read-out: pTGI
  TGI: > 100 µM
SNB-75
  GI50: 2.95 µM
SNB-75; [5]
  CC50: > 100 µM
SNB-75; read-out: pTGI
  TGI: > 100 µM
NCI-H322M
  GI50: 9.33 µM
NCI-H322M; [5]
  CC50: > 100 µM
NCI-H322M; read-out: pTGI
  TGI: > 100 µM
MDA-MB-468
  GI50: 1.62 µM
MDA-MB-468; [5]
  CC50: > 100 µM
MDA-MB-468; read-out: pTGI (converted)
  TGI: 5.89 µM
